Activity calls are given as the source filed them. The rule behind the calls is not given here.
System: SYF
Experiment: Effect on proliferation of mouse SYF cells expressing FRB3-ubiquitin-C-v-src construct at 100 nM after 24 hsr by MTT assay
Format: functional, cell-based
Method in brief: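 SYF cells (DMEM/10% FBS, 37°C, 5% CO2) transfected via FuGENE-6 with construct 1 plus v-Src cleavage construct; after 24 h expression, trypsinized, ~1 × 10^4 cells replated with rapamycin (100 nM) or DMSO; MTT proliferation assay performed after a further 24 h.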

CO[C@H]1C[C@@H]2CC[C@@H](C)[C@@](O)(O2)C(=O)C(=O)N2CCCC[C@H]2C(=O)O[C@H]([C@H](C)C[C@@H]2CC[C@@H](O)[C@H](OC)C2)CC(=O)[C@H](C)/C=C(\C)[C@@H](O)[C@@H](OC)C(=O)[C@H](C)C[C@H](C)/C=C/C=C/C=C/1C
Activity: Active
